{"data": "Assay results pooled from the literature"}
{"Structure (SMILES)": "CN(Cc1ccc(C2(C(F)(F)F)CC2)cc1)Cc1cccc2ccccc12", "tested on": "Trichophyton mentagrophytes", "test": "microbial growth, disc diffusion", "system": "ATCC18748", "setting": "0.512 µg/mL, 72 h", "measurement": "inhibition zone", "value": "≥ 55 mm"}
{"Structure (SMILES)": "C#CCOc1ccc(/C=C/c2cc(OC)cc(OC)c2-c2cnnn2C(=O)NCCc2ccccc2)cc1", "tested on": "RAW264.7", "test": "NO release, inhibitor, Griess", "setting": "10 µM, LPS-stimulated", "measurement": "inhibition", "value": "50.4%"}
{"Structure (SMILES)": "Cc1c(C(N)=S)c(N)n(N)c(=O)c1C#N", "tested on": "Enterobacter cloacae", "test": "microbial growth, well diffusion", "system": "ATCC23355", "setting": "500 µg/mL", "measurement": "inhibition zone", "value": "19 mm"}
{"Structure (SMILES)": "CN(Cc1ccc(C(C)(C)C)cc1)Cc1cccc2ccccc12", "tested on": "Trichophyton mentagrophytes", "test": "microbial growth, disc diffusion", "system": "ATCC18748", "setting": "0.004 µg/mL, 72 h", "measurement": "inhibition zone", "value": "34 mm"}
{"Structure (SMILES)": "CC#CCOc1ccc(/C=C/c2cc(OC)cc(OC)c2-c2cnnn2C(=O)NCCc2ccccc2)cc1", "tested on": "RAW264.7", "test": "NO release, inhibitor, Griess", "setting": "10 µM, LPS-stimulated", "measurement": "inhibition", "value": "82.3%"}
{"Structure (SMILES)": "CC(=O)OCCCOc1ccc(C(=O)C(Cl)Cl)cc1[N+](=O)[O-]", "tested on": "NCI-H1299", "test": "cell growth or viability, MTT", "setting": "2.5 µM", "measurement": "inhibition", "value": "60.3%"}
{"Structure (SMILES)": "C#CCOc1ccc(/C=C/c2cc(OC)cc(OC)c2-c2cnnn2C(=O)NCC)cc1", "tested on": "RAW264.7", "test": "NO release, inhibitor, Griess", "setting": "10 µM, LPS-stimulated", "measurement": "inhibition", "value": "71.3%"}
{"Structure (SMILES)": "O=C1C(NCCc2ccc(O)cc2)=CC2=NCCc3c[nH]c1c32", "tested on": "Babesia divergens", "test": "parasite growth, SYBR Green", "setting": "60 h, blood stage", "measurement": "IC50", "value": "404 nM"}
{"Structure (SMILES)": "COc1cccc2c1C(=O)c1c(O)c3c(c(O)c1C2=O)C[C@@](O)(C(=O)CO)C[C@@H]3O[C@H]1C[C@H](N)[C@H](O)[C@H](C)O1", "tested on": "NCI-H1299", "test": "cell growth or viability, MTT", "setting": "2.5 µM", "measurement": "inhibition", "value": "95.7%"}
{"Structure (SMILES)": "C=CC(=O)NC1CCN(c2ncc3ncnc(Nc4ccc(Oc5ccc6c(c5)ncn6C)c(C)c4)c3n2)CC1", "tested on": "NCI-H1437", "test": "cell growth or viability", "measurement": "EC50", "value": "4990 nM"}
{"Structure (SMILES)": "N#Cc1ccc(Oc2ccc(C(=O)C(Cl)Cl)cc2[N+](=O)[O-])cc1", "tested on": "NCI-H1299", "test": "cell growth or viability, MTT", "setting": "2.5 µM", "measurement": "inhibition", "value": "96.2%"}
{"Structure (SMILES)": "CC#CCOc1ccc(/C=C/c2cc(OC)cc(OC)c2-c2cnnn2C(=O)NC(C)C)cc1", "tested on": "RAW264.7", "test": "NO release, inhibitor, Griess", "setting": "10 µM, LPS-stimulated", "measurement": "inhibition", "value": "78.7%"}
